FGF22 binding = FGF22 (human) thermal shift binding | recombinant FGF22 thermal shift, SYPRO orange fluorescence; percent of sucrose octasulfate shift, DMSO zero | Q9HCT0 | activity (Tm shift, normalised), % at 9.99 µM | actives 1.5% (n = 340,000) | AID 651658;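 active means mean Tm shift, scaled 0 neutral to 100 positive control, at about 1.3% or above, every replicate too, limit read from the data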
Target sequence (Q9HCT0 whole entry, looked up): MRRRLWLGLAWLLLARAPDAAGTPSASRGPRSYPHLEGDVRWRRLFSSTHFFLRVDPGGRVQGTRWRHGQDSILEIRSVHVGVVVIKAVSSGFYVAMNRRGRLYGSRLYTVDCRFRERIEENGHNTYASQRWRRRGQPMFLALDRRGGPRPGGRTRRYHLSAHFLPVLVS
PGC1a acetyl inh = modulators of PGC1a acetylation. U2OS PGC1a acetylation, AlphaScreen anti-acetyl-lysine; with virally co-expressed GCN5 acetyltransferase. inhibition, % at 15.6 µM. actives 0.17% (n = 350,000). AID 651687;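 active means every replicate shows inhibition of at least 40%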
FN deposition inh = fibronectin deposition inhibition | actives 0.086% (n = 350,000) | AH1F fibroblasts, Alexa488-fibronectin deposition fluorescence, overnight | inhibition, % at 12.6 µM | AID 743247;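 active means mean inhibition across replicates of 30% or more, regardless of how many single replicates reach that level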
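Material: AH1F fibroblasts assembling fluorescent fibronectin matrix; amount: 10000 AH1F cells/well; medium: DMEM, 2% serum; reagent: Alexa488-fibronectin, 24 nM final in well; dosing: single compound dose, delivered by pin transfer; incubation: 1 h adhesion, overnight exposure; detection: fluorescence after three HBSS washes, excitation 485 nm, emission 525 nm; measure: fibronectin deposition inhibition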
ERAP1 inh = inhibitors of human ERAP1 aminopeptidase; recombinant ERAP1, Leu-AMC fluorescence, 60 min; inhibition, % at 10.7 µM; actives 0.15% (n = 340,000);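 active means mean replicate inhibition of at least 30%, or all replicates individually reaching that 30% level; inactive means mean below 30% and not every replicate reaching it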
SIRT5 block = blocks human SIRT5 desuccinylation of peptide. Q9NXA8. Purified SirT5, succinyl-peptide AMC, trypsin-coupled fluorescence. inhibition, % at 15 µM. actives 1.1% (n = 330,000); in the data active means inhibition above about 15%
Target sequence (Q9NXA8 whole entry, looked up): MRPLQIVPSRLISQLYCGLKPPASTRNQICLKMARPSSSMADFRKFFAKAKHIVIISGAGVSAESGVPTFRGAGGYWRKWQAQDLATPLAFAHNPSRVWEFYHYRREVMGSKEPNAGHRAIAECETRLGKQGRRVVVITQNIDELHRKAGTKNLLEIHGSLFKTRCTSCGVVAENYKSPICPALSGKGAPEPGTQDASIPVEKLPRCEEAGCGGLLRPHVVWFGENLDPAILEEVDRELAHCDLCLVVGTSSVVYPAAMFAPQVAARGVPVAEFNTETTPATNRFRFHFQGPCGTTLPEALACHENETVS
Hits are given with their value; ! = a repeat was not active. Most compounds without a hit are left out; they make up all but 2.2% or so of the library.

Results for CO[C@@H]1CN(C)C(=O)c2cc(NC(=O)Nc3ccccc3)ccc2OC[C@H](C)N(C(=O)CC2CC2)C[C@@H]1C ?
FGF22 binding: inactive; PGC1a acetyl inh: inactive; FN deposition inh: inactive; SIRT5 block: inactive

Results for O=C(CCC(=O)c1ccc(Br)cc1)Nc1cccnc1 ?
FGF22 binding: inactive; FN deposition inh: inactive

How did CCOC(=O)N1CCN(C(=O)CSc2ccc3nnc(-c4ccncc4)n3n2)CC1 do in these assays?
FGF22 binding: inactive; PGC1a acetyl inh: inactive; FN deposition inh: inactive; ERAP1 inh: inactive; SIRT5 block: inactive

What do the screens show for `Cc1ccc(S(=O)(=O)N(C)C[C@H]2OCCCC[C@@H](C)Oc3ccc(NC(=O)CCC(F)(F)F)cc3C(=O)N([C@H](C)CO)C[C@@H]2C)cc1`?
PGC1a acetyl inh: inactive; FN deposition inh: inactive; SIRT5 block: inactive

What do the screens show for `CCOC(=O)c1c(C)[nH]c(C)c1C(=O)COC(=O)c1cc(OC)cc(OC)c1`?
FGF22 binding: 59; PGC1a acetyl inh: inactive; FN deposition inh: inactive; ERAP1 inh: inactive; SIRT5 block: inactive

Results for CN1CCN(C2CN(Cc3cn(Cc4ccccc4C(F)(F)F)nn3)S(=O)(=O)C2)CC1 (stereo not given) ?
FGF22 binding: inactive; PGC1a acetyl inh: inactive; ERAP1 inh: inactive; SIRT5 block: inactive

How did Cc1ccc2c(c1)c1nnc(SCC(=O)Nc3ccccc3C(F)(F)F)nc1n2CC(=O)O do in these assays?
FGF22 binding: inactive; PGC1a acetyl inh: inactive; FN deposition inh: inactive; ERAP1 inh: inactive; SIRT5 block: inactive

How did COc1ccc(NC(=O)C2(C)Cc3c(-c4ccc(C(N)=O)cc4)ccnc3O2)cc1OC (stereo not given) do in these assays?
FGF22 binding: inactive; PGC1a acetyl inh: inactive; FN deposition inh: inactive; ERAP1 inh: inactive; SIRT5 block: 18

What do the screens show for `CN1CCCN(C(=O)/C=C/c2ccc(Cl)cc2Cl)CC1`?
FGF22 binding: 44; FN deposition inh: inactive; ERAP1 inh: inactive

How did O=C(CN1C(=O)C(=O)c2ccccc21)OCN1C(=O)c2ccccc2C1=O do in these assays?
FGF22 binding: 43; PGC1a acetyl inh: inactive; FN deposition inh: inactive; ERAP1 inh: inactive; SIRT5 block: inactive

Results for CCCNC(=O)Nc1ccc2c(c1)OC[C@@H](C)N(CC1CCCC1)C[C@H](C)[C@@H](OC)CN(C)C2=O ?
PGC1a acetyl inh: inactive; FN deposition inh: inactive; ERAP1 inh: inactive; SIRT5 block: inactive

Results for Cc1ccc(CC(=O)NCc2cccnc2)cc1 ?
FGF22 binding: 44; FN deposition inh: inactive; ERAP1 inh: inactive; SIRT5 block: inactive

How did CC(C)NC(=O)N1C[C@@H]2[C@H](c3ccccc31)[C@@H](CO)N2C(=O)c1cccnc1 do in these assays?
FGF22 binding: inactive; PGC1a acetyl inh: inactive; ERAP1 inh: inactive; SIRT5 block: inactive

What do the screens show for `Nc1ncnc2nc[nH]c12`?
FGF22 binding: inactive; PGC1a acetyl inh: inactive; FN deposition inh: inactive; ERAP1 inh: inactive; SIRT5 block: 44!

What do the screens show for `CC(=O)N(C)C[C@H]1Oc2ncc(C#Cc3cccc(F)c3)cc2C(=O)N([C@@H](C)CO)C[C@@H]1C`?
FGF22 binding: inactive; PGC1a acetyl inh: inactive; FN deposition inh: inactive; ERAP1 inh: inactive; SIRT5 block: inactive

How did CCOCCCNc1nc(C(F)(F)F)nc2c1nnn2Cc1ccccc1Cl do in these assays?
FGF22 binding: inactive; PGC1a acetyl inh: inactive; FN deposition inh: inactive; ERAP1 inh: inactive; SIRT5 block: inactive

Results for COc1ccc(C(NC(=O)C2C3C=CC(C3)C2C(=O)O)c2ccccc2)cc1 (stereo not given) ?
FGF22 binding: 52; PGC1a acetyl inh: inactive; ERAP1 inh: inactive; SIRT5 block: inactive

How did Cc1ccc(NS(=O)(=O)c2ccc(C(=O)OCC(=O)Nc3cc(C)on3)cc2)cc1 do in these assays?
FGF22 binding: 43; PGC1a acetyl inh: inactive; FN deposition inh: inactive; ERAP1 inh: inactive; SIRT5 block: inactive

How did CO[C@H]1CN(C)C(=O)c2ccc(NC(=O)C3CCCC3)cc2OC[C@H](C)N(C)C[C@@H]1C do in these assays?
FN deposition inh: inactive; ERAP1 inh: inactive; SIRT5 block: inactive

What do the screens show for `CCCNC(=O)N1CC2(CCN(C(=O)CN(C)C)CC2)c2c(n(C)c3cc(OC)ccc23)[C@@H]1CO`?
FGF22 binding: inactive; PGC1a acetyl inh: inactive; ERAP1 inh: inactive; SIRT5 block: inactive

Results for CCCN1CCN(C(=O)Cn2nc(CC)n3c(cc4sccc43)c2=O)CC1 ?
FGF22 binding: 44; PGC1a acetyl inh: inactive; FN deposition inh: inactive; ERAP1 inh: inactive

What do the screens show for `COCCNC(=O)C(c1ccc(C)o1)N(CCOC)C(=O)Cn1nnc2ccccc21` (stereo not given)?
FGF22 binding: 44; FN deposition inh: inactive; ERAP1 inh: inactive; SIRT5 block: inactive

What do the screens show for `COc1ccccc1NC(=O)COC(=O)CN1C(=O)C(=O)c2ccccc21`?
FGF22 binding: inactive; FN deposition inh: inactive; ERAP1 inh: inactive; SIRT5 block: inactive

Results for CCOC(=O)Cc1c(Cl)c2ccccc2[nH]c1=O ?
FGF22 binding: 43.1; PGC1a acetyl inh: inactive; FN deposition inh: inactive; ERAP1 inh: inactive; SIRT5 block: inactive

How did O=C(/C=C/c1ccc(S(=O)(=O)N2CCOCC2)cc1)Nc1cc(F)ccc1F do in these assays?
FGF22 binding: inactive; PGC1a acetyl inh: inactive; FN deposition inh: inactive; ERAP1 inh: inactive; SIRT5 block: inactive

Results for Cc1ccc(NC(=S)N(Cc2cccc(Br)c2)CC2CCC(C(=O)O)CC2)cc1 (stereo not given) ?
FGF22 binding: 8.2; PGC1a acetyl inh: inactive; FN deposition inh: inactive; ERAP1 inh: inactive; SIRT5 block: inactive

What do the screens show for `CO[C@@H]1CN(C)C(=O)c2ccc(NS(=O)(=O)c3ccccc3)cc2OC[C@H](C)N(Cc2ccccn2)C[C@@H]1C`?
FGF22 binding: inactive; PGC1a acetyl inh: inactive; FN deposition inh: inactive; ERAP1 inh: inactive

What do the screens show for `O=C(Nc1ccccc1)c1ccc(S(=O)(=O)N2CCCC2)cc1`?
PGC1a acetyl inh: inactive; FN deposition inh: inactive

What do the screens show for `COc1ccc(NC(=O)N2CC(=O)N3[C@@H](CO)[C@@H](c4ccc(/C=C/c5ccccc5)cc4)[C@@H]3C2)cc1`?
PGC1a acetyl inh: inactive; SIRT5 block: inactive

How did CCOC(=O)c1c(C)[nH]c(C)c1C(=O)COC(=O)c1ccc(OC)cc1 do in these assays?
FGF22 binding: inactive; PGC1a acetyl inh: inactive; FN deposition inh: inactive; ERAP1 inh: inactive; SIRT5 block: inactive

Source: PubChem BioAssay
